Reference: ChEMBL document CHEMBL1137780, “Isocombretastatins a versus combretastatins a: the forgotten isoCA-4 isomer as a highly promising cytotoxic and antitubulin agent” (J Med Chem, 2009)
Calls of active or inactive are those of the source. The calls are words filed in the database; no cut-off is given here.

Key:
[1] = system: MDA-MB-231; assay: Cytotoxicity against human MDA-MB-231 cells after 72 hrs; assay type: functional, cell-based; settings: MDA-MB-231, 72 h
Summary of the method: (§1)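 Human K562 (chronic myelogenous leukemia) or MDA-MB231 (breast cancer) cells exposed to compound for 72 h; IC50 taken as concentration reducing cell growth by 50%, averaged over three experiments.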

[2] = Cytotoxicity against human H1299 cells after 72 hrs; assay type: functional, cell-based; settings: NCI-H1299, 72 h
Summary of the method: (§2)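 Human tumour cell lines (H1299 non-small-cell lung carcinoma, HCT116 colon carcinoma) were exposed to the test drug for 72 h. IC50 is the concentration that reduced cell growth by 50%, taken as the average of three experiments.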

[3] = system: HCT-116; assay: Cytotoxicity against human HCT116 cells after 72 hrs; assay type: functional, cell-based; settings: HCT-116, 72 h; summary of the method: as §2
[4] = system: K562; assay: Cytotoxicity against human K562 cells after 72 hrs; assay type: functional, cell-based; settings: K562, 72 h; summary of the method: as §1
[5] = Inhibition of tubulin polymerization assessed as blockade of microtubule assembly
[6] = Cytotoxicity against human NCI60 cells; assay type: functional
[7] = system: NCI-H460; assay: Ratio of IC50 of drug to IC50 for combretastatin CA-4 against human H460 cells; assay type: functional
[8] = system: NCI-H460; assay: Cytotoxicity against human H460 cells; assay type: functional, cell-based
[9] = system: P388; assay: Cytotoxicity against mouse P388 cells; assay type: functional; settings: read-out: ED50 (the source's name)
[10] = system: HCT-116; assay: Ratio of IC50 of drug to IC50 for combretastatin CA-4 against human HCT116 cells; assay type: functional
[11] = system: Colon 26; assay: Ratio of IC50 of drug to IC50 for combretastatin CA-4 against mouse Colon 26 cells; assay type: functional
[12] = system: K562; assay: Cell cycle arrest in human K562 cells assessed as increase in G2/M phase accumulation after 24 hrs; assay type: functional, cell-based
Summary of the method: (§3)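 K562 leukemia cells cultured 24 h with increasing concentrations of test agent; DNA content measured by propidium iodide staining and flow cytometry to give cell-cycle phase distribution (G1, S, G2/M).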

[13] = system: K562; assay: Cell cycle arrest in human K562 cells assessed as decrease in S phase accumulation after 24 hrs; assay type: functional, cell-based; summary of the method: as §3
[14] = system: K562; assay: Cell cycle arrest in human K562 cells assessed as decrease in G1 phase accumulation after 24 hrs; assay type: functional, cell-based; summary of the method: as §3

Row | Compound | IC50 [1] [µM] | IC50 [2] [µM] | IC50 [3] [µM] | IC50 [4] [µM] | IC50 ([5]; read-out: IC50) [µM] | further results
1 | C=C(c1ccc(OC)c(O)c1)c1cc(O)c(OC)c(OC)c1 | 0.008 | 0.025 | 0.034 | 0.052 | 5 | 
2 | COc1ccc(/C=C\c2cc(OC)c(OC)c(OC)c2)cc1O [COMBRETASTATIN A4] | 0.003 | 0.005 | 0.0023 | 0.0036 |  | GI50 [6]: 0.0032 µM
3 | C=C(c1ccc(OC)c(O)c1)c1cc(OC)c2c(c1)OCO2 | 0.048 | 0.032 | 0.038 | 0.038 | 3.4 | 
4 | COc1ccc(/C(F)=C(/F)c2cc(OC)c(OC)c(OC)c2)cc1O |  |  |  |  |  | Ratio IC50 [7]: 1.6; Activity [8]: Active
5 | COc1ccc(/C=C\c2cc(O)c(OC)c(OC)c2)cc1OC |  |  |  |  |  | EC50 [9]: 0.9 µM
6 | COc1ccc(/C(=C/C#N)c2cc(OC)c(OC)c(OC)c2)cc1O (mixture of isomers) |  |  | 0.003 |  | 4.3 | Ratio IC50 [10]: 1.3
7 | COc1cc2c(c(OC)c1OC)-c1ccc(OC)c(=O)cc1[C@@H](NC(C)=O)CC2 [COLCHICINE] | 0.026 | 0.03 | 0.032 | 0.029 | 2.1 | 
8 | COc1ccc(C(=C(F)F)c2cc(OC)c(OC)c(OC)c2)cc1O |  |  |  |  | 2.5 | Activity [8]: Active; Ratio IC50 [10]: 2.6
9 | C=C(c1cc(OC)c(OC)c(OC)c1)c1ccc(OC)c(O)c1O | 0.82 | 2 | 0.85 | 0.75 | 2.1 | 
10 | COc1ccc(/C=C\c2cc(OC)c(OC)c(OC)c2)c(O)c1O [COMBRETASTATIN A-1] |  |  |  |  |  | GI50 [6]: 0.0162 µM
11 | COc1ccc(/C=C\c2cc(O)c(OC)c(OC)c2)cc1O |  |  |  |  |  | EC50 [9]: 0.026 µM
12 | COc1ccc(/C=C\c2cc(OC)c3c(c2)OCO3)cc1O [Combretastatin A-2] |  |  |  |  |  | GI50 [6]: 0.0316 µM
13 | C=C(c1ccc(OC)c(OC)c1)c1cc(O)c(OC)c(OC)c1 | 3 | 5 | 2.8 | 3.1 |  | IC50 [5]: Not Active
14 | COc1ccc(C(=O)c2cc(OC)c(OC)c(OC)c2)cc1O [PHENSTATIN] | 0.028 | 0.021 | 0.033 | 0.041 | 2 | 
15 | COc1ccc(/C=C(/C#N)c2cc(OC)c(OC)c(OC)c2)cc1O |  |  |  |  |  | Ratio IC50 [11]: 1.3
16 | C=C(c1ccc(OC)c(O)c1)c1cc(OC)c(OC)c(OC)c1 | 0.004 | 0.005 | 0.0025 | 0.005 | 2.2 | Activity [12]: Dose-dependent effect; Activity [13]: Active; Activity [14]: Active
